Measured values as given in ChEMBL document CHEMBL3994584, “Identification of novel fluorescent probes preventing PrPSc replication in prion diseases” (Eur J Med Chem, 2017).

Assay: Antiprion activity against mouse prion protein RML infected mouse ScN2a cells assessed as reduction in proteinase K-resistant PrPSc level incubated for 5 days followed by proteinase K digestion by Western blot method
Conditions: 120 h
How it was run: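 RML-infected ScN2a cells were treated with 0.1, 1 and 10 μM for 5 days, with DMSO ≤0.1% final. Lysates (500 μg protein) were digested with 10 μg PK for 1 h at 37 °C, stopped with 2 mM PMSF and ultracentrifuged. Pellets were run on SDS-PAGE and immunoblotted with anti-PrP Fab W226, with ECL detection. Densitometry gave PK-resistant PrPSc over total PrP, with untreated set to 100%. Three independent experiments.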

## Cc1cccc(Nc2nc(-c3ccc(-c4ccnc(N5CCN(C)CC5)c4)cc3)cs2)n1
read-out: EC50
  EC50: 759 nM
read-out: pEC50 (converted)
  EC50: 759 nM

## Cc1cccc(Nc2nc(-c3ccc(N4CCN(C)CC4)cc3)cs2)n1
read-out: EC50
  EC50: 840 nM
read-out: pEC50 (converted)
  EC50: 832 nM

## COc1ccc(-c2csc(Nc3ccccn3)n2)cc1OC
read-out: EC50
  EC50: 1220 nM
read-out: pEC50 (converted)
  EC50: 1230 nM

## COc1cc2c(cc1OC)-c1nc(Nc3ccc(C)cn3)sc1C2
read-out: EC50
  EC50: 5590 nM
read-out: pEC50 (converted)
  EC50: 5620 nM

## COc1ccc(Nc2nc(-c3cc(-c4ccccc4)no3)cs2)nc1
read-out: EC50
  EC50: 230 nM
read-out: pEC50 (converted)
  EC50: 229 nM

## COCCOc1cc(-c2ccc(-c3csc(NC(=O)C4CC4)n3)cc2)ccn1
read-out: EC50
  EC50: 1320 nM
read-out: pEC50 (converted)
  EC50: 1320 nM

## c1ccc2nc(Nc3nc(-c4ccncc4)cs3)ccc2c1
read-out: EC50
  EC50: 310 nM
read-out: pEC50 (converted)
  EC50: 309 nM

## COCCOc1cc(-c2ccc(-c3csc(Nc4cccc(C)n4)n3)cc2)ccn1
read-out: EC50
  EC50: 153 nM
read-out: pEC50 (converted)
  EC50: 155 nM

## c1ccc(-c2cc(-c3csc(Nc4ccc5ccccc5n4)n3)on2)cc1
read-out: EC50
  EC50: 800 nM
read-out: pEC50 (converted)
  EC50: 794 nM

## CC(=O)Nc1ccc(-c2csc(Nc3ccccn3)n2)cc1
read-out: EC50
  EC50: 8500 nM
read-out: pEC50 (converted)
  EC50: 8510 nM

## c1ccc(-c2cc(-c3csc(Nc4ccc(-c5cnco5)cc4)n3)on2)cc1
read-out: EC50
  EC50: 57 nM
read-out: pEC50 (converted)
  EC50: 57.5 nM

## Cc1cccc(Nc2nc(-c3ccc(-c4ccc[n+]([O-])c4)cc3)cs2)n1
read-out: EC50
  EC50: 203 nM
read-out: pEC50 (converted)
  EC50: 204 nM

## COc1ccc(-c2csc(Nc3ccc(C)cn3)n2)cc1OC
read-out: EC50
  EC50: 790 nM
read-out: pEC50 (converted)
  EC50: 794 nM

## Cc1cccc(Nc2nc(-c3ccc(-c4c(C)noc4C)cc3)cs2)n1
read-out: EC50
  EC50: 2130 nM
read-out: pEC50 (converted)
  EC50: 2140 nM

## Cc1cccc(Nc2nc(-c3cc4ccccc4o3)cs2)n1
read-out: EC50
  EC50: 1460 nM
read-out: pEC50 (converted)
  EC50: 1450 nM

## COc1ccc(-c2csc(Nc3cc(C)ccn3)n2)cc1OC
read-out: EC50
  EC50: 1000 nM
read-out: pEC50 (converted)
  EC50: 1000 nM

## Cc1cccc(Nc2nc(-c3ccc(-c4cc[n+]([O-])cc4)cc3)cs2)n1
read-out: EC50
  EC50: 559 nM
read-out: pEC50 (converted)
  EC50: 562 nM

## Cc1ccc(Nc2nc3c(s2)Cc2ccccc2-3)nc1
read-out: EC50
  EC50: 2440 nM
read-out: pEC50 (converted)
  EC50: 2450 nM

## COc1ccc(-c2csc(Nc3cnccn3)n2)cc1OC
read-out: EC50
  EC50: 15600 nM
read-out: pEC50 (converted)
  EC50: 15500 nM

## Cc1cccc(Nc2nc(-c3ccncc3)cs2)n1
read-out: EC50
  EC50: 1000 nM
read-out: pEC50 (converted)
  EC50: 1000 nM

## O=C(Nc1nc(-c2ccc(-c3ccncc3)cc2)cs1)C1CC1
read-out: EC50
  EC50: 173 nM
read-out: pEC50 (converted)
  EC50: 174 nM

## COCC(=O)Nc1nc(-c2ccc(-c3ccccc3)cc2)cs1
read-out: EC50
  EC50: 1590 nM
read-out: pEC50 (converted)
  EC50: 1580 nM

## Cc1ccnc(Nc2nc(-c3cc(-c4ccccc4)no3)cs2)c1
read-out: EC50
  EC50: 1270 nM
read-out: pEC50 (converted)
  EC50: 1260 nM

## COc1ccc(-c2csc(Nc3ccc4ccccc4n3)n2)cc1
read-out: EC50
  EC50: 340 nM
read-out: pEC50 (converted)
  EC50: 339 nM

## Cc1ccc(Nc2nc(-c3ccc(-c4ccccn4)s3)cs2)nc1
read-out: EC50
  EC50: 1230 nM
read-out: pEC50 (converted)
  EC50: 1230 nM

## O=C(Nc1nc(-c2ccc(-c3ccccc3)cc2)cs1)C1CC1
read-out: EC50
  EC50: 248 nM
read-out: pEC50 (converted)
  EC50: 245 nM

## c1ccc2nc(Nc3nc(-c4cc5ccccc5o4)cs3)ccc2c1
read-out: EC50
  EC50: 920 nM
read-out: pEC50 (converted)
  EC50: 912 nM

## COc1ccc(-c2csc(Nc3cccnc3)n2)cc1OC
read-out: EC50
  EC50: 28000 nM
read-out: pEC50 (converted)
  EC50: 28200 nM

## Cc1cccc(Nc2nc(-c3ccc(-c4cccnc4)cc3)cs2)n1
read-out: EC50
  EC50: 68 nM
read-out: pEC50 (converted)
  EC50: 69.2 nM

## COc1ccc(-c2csc(Nc3ccncc3)n2)cc1OC
read-out: EC50
  EC50: 6380 nM
read-out: pEC50 (converted)
  EC50: 6460 nM

## COc1ccc(-c2ccc(-c3csc(Nc4cccc(C)n4)n3)cc2)cn1
read-out: EC50
  EC50: 140 nM
read-out: pEC50 (converted)
  EC50: 141 nM

## c1ccc(-c2ccc(-c3csc(Nc4ccc5ccccc5n4)n3)s2)nc1
read-out: EC50
  EC50: 2010 nM
read-out: pEC50 (converted)
  EC50: 2000 nM

## COc1ccc(-c2csc(Nc3ccc(C)cn3)n2)cc1
read-out: EC50
  EC50: 3030 nM
read-out: pEC50 (converted)
  EC50: 3020 nM

## COc1ccc(-c2csc(Nc3ccc4ccccc4n3)n2)cc1OC
read-out: EC50
  EC50: 430 nM
read-out: pEC50 (converted)
  EC50: 427 nM

## Cc1cccc(Nc2nc(-c3cc(-c4ccccc4)no3)cs2)n1
read-out: EC50
  EC50: 820 nM
read-out: pEC50 (converted)
  EC50: 813 nM

## COc1ccc(NC(=O)c2csc(Nc3ccc(C)cn3)n2)cc1OC
read-out: EC50
  EC50: 2440 nM
read-out: pEC50 (converted)
  EC50: 2450 nM

## c1ccc(-c2cc(-c3csc(Nc4ccncc4)n3)on2)cc1
read-out: EC50
  EC50: 4420 nM
read-out: pEC50 (converted)
  EC50: 4470 nM

## Cc1ccc(Nc2nc(-c3cc(-c4ccccc4)no3)cs2)nc1
read-out: EC50
  EC50: 940 nM
read-out: pEC50 (converted)
  EC50: 933 nM

## Cc1ccc(Nc2nc(-c3ccccc3)cs2)nc1
read-out: EC50
  EC50: 7880 nM
read-out: pEC50 (converted)
  EC50: 7940 nM

## FC(F)(F)c1csc(Nc2ccc3ccccc3n2)n1
read-out: EC50
  EC50: 8660 nM
read-out: pEC50 (converted)
  EC50: 8710 nM

## CN1CCN(c2cccc(Nc3nc(-c4ccc(-c5ccccc5)cc4)cs3)n2)CC1
read-out: EC50
  EC50: 1180 nM
read-out: pEC50 (converted)
  EC50: 1170 nM

## Cc1cccc(Nc2nc(-c3ccc(N4CCOCC4)cc3)cs2)n1
read-out: EC50
  EC50: 51 nM
read-out: pEC50 (converted)
  EC50: 51.3 nM

## COCCOc1ccc(-c2ccc(-c3csc(NC(=O)C4CC4)n3)cc2)cn1
read-out: EC50
  EC50: 118 nM
read-out: pEC50 (converted)
  EC50: 117 nM

## COc1ccc(-c2csc(Nc3cccc(C)n3)n2)cc1OC
read-out: EC50
  EC50: 3010 nM
read-out: pEC50 (converted)
  EC50: 3020 nM

## Cc1ccnc(Nc2nc(-c3cc(-c4ccc(Cl)cc4)no3)cs2)c1
read-out: EC50
  EC50: 850 nM
read-out: pEC50 (converted)
  EC50: 851 nM

## Cc1ccnc(Nc2nc(-c3ccncc3)cs2)c1
read-out: EC50
  EC50: 4950 nM
read-out: pEC50 (converted)
  EC50: 5010 nM

## Oc1ccc(-c2csc(Nc3ccccn3)n2)cc1O
read-out: EC50
  EC50: 10000 nM
read-out: pEC50 (converted)
  EC50: 10000 nM

## c1cc(-c2csc(Nc3ccc(-c4cnco4)cc3)n2)ccn1
read-out: EC50
  EC50: 124 nM
read-out: pEC50 (converted)
  EC50: 123 nM

## COc1ccc(-c2csc(N(C(C)=O)c3ccc4ccccc4n3)n2)cc1OC
read-out: EC50
  EC50: 81 nM
read-out: pEC50 (converted)
  EC50: 81.3 nM

## Cc1cccc(Nc2nc(-c3ccc(-c4ccncc4C)cc3)cs2)n1
read-out: EC50
  EC50: 618 nM
read-out: pEC50 (converted)
  EC50: 617 nM

## Cc1cccc(Nc2nc(-c3ccc(-c4ccccc4)cc3)cs2)n1
read-out: EC50
  EC50: 2290 nM
read-out: pEC50 (converted)
  EC50: 1260 nM

## Cc1cccc(Nc2nc(-c3ccc(O)cc3O)cs2)n1
read-out: EC50
  EC50: 3900 nM
read-out: pEC50 (converted)
  EC50: 3890 nM

## Cc1cccc(Nc2nc(-c3ccc(O)c(O)c3)cs2)n1
read-out: EC50
  EC50: 2500 nM
read-out: pEC50 (converted)
  EC50: 2510 nM

## CN(C)c1ccncc1-c1ccc(-c2csc(NC(=O)C3CC3)n2)cc1
read-out: EC50
  EC50: 109 nM
read-out: pEC50 (converted)
  EC50: 110 nM

## COc1ccc(-c2csc(Nc3ncccn3)n2)cc1OC
read-out: EC50
  EC50: 3940 nM
read-out: pEC50 (converted)
  EC50: 3980 nM

## O=C(CN1CCCC1)Nc1ccc(Cc2ccc(NC(=O)CN3CCCC3)cc2)cc1
read-out: EC50
  EC50: 1350 nM
read-out: pEC50 (converted)
  EC50: 1350 nM

## c1ccc(-c2cc(-c3csc(Nc4ccccn4)n3)on2)cc1
read-out: EC50
  EC50: 600 nM
read-out: pEC50 (converted)
  EC50: 603 nM

## COc1ccc(-c2csc(N(C)c3ccc4ccccc4n3)n2)cc1OC
read-out: EC50
  EC50: 140 nM
read-out: pEC50 (converted)
  EC50: 141 nM

## Cc1ccc(Nc2nc(-c3ccccn3)cs2)nc1
read-out: EC50
  EC50: 860 nM
read-out: pEC50 (converted)
  EC50: 851 nM

## COc1ccnc(Nc2nc(-c3cc(-c4ccccc4)no3)cs2)c1
read-out: EC50
  EC50: 250 nM
read-out: pEC50 (converted)
  EC50: 251 nM

## NS(=O)(=O)c1ccc(Nc2nc(-c3ccc(O)c(O)c3)cs2)cc1
read-out: EC50
  EC50: 13500 nM
read-out: pEC50 (converted)
  EC50: 13500 nM

## Cc1ccc(Nc2nc(-c3ccncc3)cs2)nc1
read-out: EC50
  EC50: 1570 nM
read-out: pEC50 (converted)
  EC50: 1580 nM

## Cc1cccc(Nc2nc(-c3ccc(-c4ccc(N(C)C)nc4)cc3)cs2)n1
read-out: EC50
  EC50: 69 nM
read-out: pEC50 (converted)
  EC50: 69.2 nM

## COc1ccc(-c2csc(Nc3ccc4ccccc4c3)n2)cc1OC
read-out: EC50
  EC50: 390 nM
read-out: pEC50 (converted)
  EC50: 389 nM

## c1ccc(-c2csc(Nc3ccc4ccccc4n3)n2)cc1
read-out: EC50
  EC50: 3080 nM
read-out: pEC50 (converted)
  EC50: 3090 nM

## Cc1cccc(Nc2nc(-c3ccc(-c4ccnc(N(C)C)c4)cc3)cs2)n1
read-out: EC50
  EC50: 123 nM
read-out: pEC50 (converted)
  EC50: 123 nM

## Cc1ccc(Nc2nc(-c3cccc(C#N)c3)cs2)nc1
read-out: EC50
  EC50: 2290 nM
read-out: pEC50 (converted)
  EC50: 2290 nM

## COc1ccc(-c2csc(Nc3ccc(C(F)(F)F)cn3)n2)cc1OC
read-out: EC50
  EC50: 2530 nM
read-out: pEC50 (converted)
  EC50: 2510 nM
